Consider 78 compounds from PubChem BioAssay AID743247 (Broad Institute, 2014).

Molecules are shown by their SMILES. Values joined by “and” are separate entries in the source; they are usually repeats but may differ in a detail not shown here. Identical values can stand only once. The whole screen tested about 350,000 compounds, of which about 300 (0.086%) were called active. The full list was thinned out, with actives kept by preference. Values without a mark were called inactive.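 Rule for the calls: active = mean inhibition across replicates of 30% or more, regardless of how many single replicates reach that level; inconclusive = mean under 30% yet at least half of replicates reach 30%; inactive = the rest.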

A short description of this assay: blockers of fibronectin fibrillogenesis by fibroblasts – AH1F cells, Alexa488-fibronectin fluorescence, plate reader, primary screen (AID 743247).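 Note: positive control wells lacked labelled fibronectin entirely.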 The following applies: Alexa488-fibronectin deposition fluorescence, overnight, at 12.6 µM, stronger effect = higher value. In a few lines: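 material = AH1F fibroblast monolayer depositing Alexa488-labelled fibronectin into matrix | amount = 10000 AH1F cells/well | buffer or medium = DMEM plus 2% serum, read in PBS | incubation = 1 h cell adhesion before compound, then overnight fibronectin incubation | detection = fluorescence at 485 nm excitation, 525 nm emission | evaluation = percent inhibition as loss of matrix-bound fibronectin fluorescence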
By inhibition is commonly meant the drop in the measured response relative to a control, in per cent. As for `C[C@@H]1CC=CC[C@@H](c2ccccc2)NC(=O)[C@@H](Cc2ccccc2)N(C)C(=O)c2ccccc2O1` (mixture of isomers), the inhibition is 15.9%.

For `CC(C)[C@@H]1COCc2cn(nn2)CC[C@@H](C)C(=O)N1`, the inhibition was -0.112%.

On to `COc1ccc(-c2ccc3c(c2)[C@@H]2[C@@H](CCN2C(=O)NC2CCCC2)[C@@H](CO)N3C)cc1`, for which the inhibition is 5.47%.

As for `CC[C@H]1CC=CC[C@@H](C)Oc2ccccc2C(=O)N(C)[C@H](Cc2ccccc2)C(=O)N1` (mixture of isomers), the inhibition is 0.881%.

Consider `Cc1noc(C)c1S(=O)(=O)N(C)C[C@H]1Oc2ccc(N(C)C)cc2C(=O)N([C@H](C)CO)C[C@@H]1C`, for which the inhibition is -9.54%.

As to `COc1ccccc1S(=O)(=O)N1C[C@@H](O)COC[C@H]2O[C@H](CC(=O)O)CC[C@@H]21`, the inhibition was -7.66%.

Take `COc1ccccc1NC(=O)N1[C@@H]2CNC[C@H]1C2c1ccc(-c2ccccc2C)cc1` (stereo partly drawn): the inhibition was -3.3%.

Regarding `CCOC(=O)c1cnc(SCc2nc(N)nc(Nc3ccc(OC)cc3)n2)nc1N`, the inhibition is 14.2% (active).

Take `O=C(C1CCCCC1)N1CC2(C1)[C@H](c1ccccc1)[C@H](CO)N2CC1CCCC1`: the inhibition was -10.3%.

As to `CC(=O)N(C)C[C@@H]1Oc2ccc(NC(=O)NC(C)C)cc2C(=O)N(C)C[C@H]1C`, the inhibition was 0.044%.

In the case of `CCc1nc2c(OCCOc3ccccc3)cccn2c1N(C)C(=O)c1ccccc1F`, the inhibition was -0.297%.

As for `O=C(c1cccnc1)N1C[C@H]2[C@@H](c3ccccc31)[C@H](CO)N2C(=O)C1CC1`, the inhibition was 7.1%.

Regarding `CCC(=O)N(C)C[C@H]1Oc2ncc(-c3ccc(C)cc3)cc2C(=O)N([C@@H](C)CO)C[C@@H]1C`, the inhibition is -13%.

With `C[C@@H]1CCCCO[C@H](CN(C)C)[C@H](C)CN([C@@H](C)CO)C(=O)c2cc(NS(=O)(=O)c3cn(C)cn3)ccc2O1`, the inhibition was -0.203%.

In the case of `C[C@H](CO)N1C[C@H](C)[C@@H](CN(C)Cc2ccncc2)Oc2cc(Br)ccc2S1(=O)=O`, the inhibition is -7.26%.

Consider `CC(C)NC(=O)N[C@@H]1CC[C@H](CC(=O)NC2Cc3ccccc3C2)O[C@H]1CO`, for which the inhibition was 10.9%.

Take `C[C@@H]1C(=O)N[C@H](c2ccc3c(c2)OCO3)CC=CC[C@H](C)Oc2ccccc2C(=O)N1C` (mixture of isomers): the inhibition was -8.64%.

With `CC(C)NC(=O)N[C@@H]1C=C[C@@H](CC(=O)N2CCCCC2)O[C@@H]1CO`, the inhibition was -8.74%.

Consider `C[C@@H]1CN([C@H](C)CO)S(=O)(=O)c2ccc(C#CC3CC3)cc2O[C@H]1CN(C)C(=O)C1CCCCC1`, for which the inhibition is -1.06%.

Regarding `CCc1nc2c(OCCOc3ccccc3)cccn2c1N(C)C(=O)c1ccc(OC)cc1`, the inhibition is 5.55%.

As for `O=C(C[C@@H]1CC[C@@H](NC(=O)Nc2ccc(F)cc2)[C@H](CO)O1)NCCN1CCCC1`, the inhibition is 0.829%.

As for `O=C(C[C@H]1C=C[C@@H](NC(=O)c2ccc(F)cc2)[C@@H](CO)O1)NCCc1ccncc1`, the inhibition was 10.9%.

Take `CO[C@H]1CN(C)C(=O)c2ccc(NC(=O)C3CCC3)cc2OC[C@H](C)NC[C@@H]1C`: the inhibition was 4.29%.

For `CN(C)CC(=O)N1CC2(C1)[C@H](c1ccccc1)[C@H](CO)N2C(=O)C1CC1`, the inhibition is -3.48%.

`C[C@@H](NC(=O)C[C@@H]1C[C@H]2c3cc(NC(=O)C4CCC4)ccc3O[C@H]2[C@@H](CO)O1)c1ccccc1`: the inhibition was 17.4%.

For the compound `CCC(=O)Nc1ccc2c(c1)C(=O)N(C)C[C@H](OC)[C@@H](C)CN(Cc1nccs1)[C@H](C)CO2`, the inhibition is 8.21%.

In the case of `O=C(C1CCCCC1)N1CC(=O)N2[C@H](CO)[C@H](c3ccc(-c4ccccc4F)cc3)[C@H]2C1`, the inhibition was -7.64%.

For `CC(=O)Nc1cccc2c1O[C@@H](CN(C)C(C)=O)[C@@H](C)CN(C)C2=O`, the inhibition is -3.62%.

Take `O=C(Nc1ccccc1Cl)/C(Cl)=C(\Cl)S(=O)c1ccccc1` (stereo not drawn): the inhibition was 41.6% (active).

For the compound `CCCNC(=O)C[C@H]1CC[C@@H]2[C@H](COc3ccc(NC(=O)c4ccc(OC)cc4)cc3C(=O)N2C)O1`, the inhibition was 10.3%.

On to `COc1ccccc1NC(=O)N[C@H]1C=C[C@@H](CC(=O)N[C@@H](C)c2ccccc2)O[C@@H]1CO`, for which the inhibition is -15.6%.

With `O=C(C1CCC1)N1CC[C@H]2[C@H](CO)Nc3ccc(-c4cccc(F)c4)cc3[C@H]21`, the inhibition was -4.67%.

On to `COc1ccc([C@@H]2C/C=C\C[C@@H](c3ccc4c(c3)OCO4)NC(=O)CCC(=O)N2)c(OC)c1`, for which the inhibition is 8.56%.

`CC(C)C#Cc1ccc2c(c1)O[C@@H](CN(C)C(=O)C1CCC1)[C@@H](C)CN([C@@H](C)CO)S2(=O)=O`: the inhibition is -2.23%.

Consider `CS(=O)(=O)N1C[C@@H]2C(c3ccccc3)[C@H](C1)N2CC(F)(F)F` (stereo partly drawn), for which the inhibition was -13.1%.

Take `O=C(NC[C@@H]1[C@@H](c2ccccc2)[C@@H](CO)N1Cc1ccccn1)C1CCC1`: the inhibition was -14.4%.

Turning to `O=C(N[C@@H]1CC[C@H](CCn2cc(-c3ccccc3)nn2)O[C@H]1CO)c1cnccn1`, the inhibition is 15%.

`C/C=C/c1ccc2c(c1)O[C@H](CN(C)C(=O)Nc1ccc(OC)cc1)[C@@H](C)CN([C@H](C)CO)S2(=O)=O`: the inhibition is 9.72%.

On to `C[C@H](CO)N1C[C@H](C)[C@H](CN(C)Cc2ccc(C(F)(F)F)cc2)OCCCC[C@H](C)Oc2ccc(NS(=O)(=O)c3ccc(Cl)cc3)cc2C1=O`, for which the inhibition was -21%.

`CCOC(=O)C1CCCN(Cc2nc(N)nc(Nc3ccc(C)cc3)n2)C1` (stereo not drawn): the inhibition is -4.21%.

For the compound `Cc1ccc(Nc2nnc(SCc3ccccc3)s2)cc1`, the inhibition was 30.3% (active).

Take `O=C(Cc1ccncc1)N1CC[C@@H]2[C@@H](CO)Nc3ccc(C4=CCCCC4)cc3[C@@H]21`: the inhibition was -5.08%.

As for `CNC[C@H]1Oc2ccc(NC(=O)NC(C)C)cc2C(=O)N(C)C[C@@H]1C`, the inhibition is -10.1%.

On to `COCC(=O)N1CC2(CN(S(C)(=O)=O)C2)c2c(n(C)c3cc(OC)ccc23)[C@@H]1CO`, for which the inhibition was -4.29%.

In the case of `CCCNC(=O)Nc1ccc2c(c1)C(=O)N(C)C[C@@H](OC)[C@@H](C)CN(Cc1ccccn1)[C@@H](C)CO2`, the inhibition is 0.86%.

As to `CN1c2ccc(-c3cccc(C#N)c3)cc2[C@@H]2[C@@H](CCN2C(=O)NC2CCCCC2)[C@@H]1CO`, the inhibition is -3.13%.

Take `COc1ccc2c3c([nH]c2c1)[C@@H](CO)N(C)CC31CCN(S(=O)(=O)c2ccc(C)cc2)CC1`: the inhibition is 3.31%.

With `CCCc1cn(CC[C@H]2CC[C@@H](NC(=O)C3CCOCC3)[C@@H](CO)O2)nn1`, the inhibition was 0.091%.

In the case of `O=C(NC(=O)c1ccccc1)Nc1ccccc1O`, the inhibition was -0.509%.

With `O=C(Nc1ccc(C(F)(F)F)cc1)N1[C@@H]2CNC[C@H]1C2c1ccc(-c2ccncc2)cc1` (stereo partly drawn), the inhibition was -4.68% and -6.18%.

Regarding `O=C1NCCOCc2cn(nn2)CC[C@@H]1Cc1ccccc1`, the inhibition was -3.44%.

As to `CCCNC(=O)Nc1ccc2c(c1)C(=O)N(C)[C@H]1CC[C@H](CC(=O)NC3CCC3)O[C@H]1CO2`, the inhibition was -3.4%.

Take `C[C@H]1CN(C)C(=O)c2cc(N(C)C)ccc2O[C@H]1CN(C)C(=O)OC(C)(C)C`: the inhibition was -2.56%.

Turning to `O=C(C[C@@H]1CC[C@@H](NS(=O)(=O)c2ccc(F)cc2)[C@@H](CO)O1)NCCc1ccncc1`, the inhibition was -5.79%.

Turning to `CCS(=O)(=O)Nc1ccc2c(c1)C(=O)N(C)[C@@H]1CC[C@@H](CC(=O)NC)O[C@H]1CO2`, the inhibition is 6.61%.

As for `COCC(=O)Nc1ccc2c(c1)OC[C@H](C)N(C)C[C@H](C)[C@@H](OC)CN(C)C2=O`, the inhibition is -14.1%.

Consider `CC(=O)N(C)C[C@@H]1Oc2ccc(N)cc2CC(=O)N(C)C[C@H]1C`, for which the inhibition was -1.05%.

For `CO[C@H]1CN(C)C(=O)c2ccc(NC(=O)Nc3ccccc3)cc2OC[C@@H](C)N(C(=O)CC2CC2)C[C@@H]1C`, the inhibition was -8.75%.

Regarding `C[C@@H]1CN([C@H](C)CO)C(=O)c2ccccc2-c2ccccc2CO[C@H]1CN(C)S(=O)(=O)c1ccsc1`, the inhibition was 1.86%.

On to `C[C@H](CO)N1C[C@H](C)[C@@H](CN(C)C(=O)C2CC2)Oc2ncc(C#CC(C)(C)O)cc2C1=O`, for which the inhibition is -19.9%.

As to `O=C1N[C@H](c2ccccc2)COCc2cn(nn2)CC[C@@H]1Cc1ccc(Cl)cc1`, the inhibition was -8.81%.

`C[C@@H](C(=O)N(C)C[C@H]1OCc2ccccc2-c2c(n(C)c3ccccc23)C(=O)N([C@@H](C)CO)C[C@@H]1C)c1ccccc1`: the inhibition is -2.51%.

As for `Cc1cccc(NC(=O)c2nc(S(=O)(=O)Cc3ccccc3)ncc2Cl)c1`, the inhibition is 20.9%.

For the compound `Cc1cccc(-n2ncc3c(=O)[nH]c(SCC(=O)Nc4cc(C)on4)nc32)c1`, the inhibition was -0.734%.

As for `COc1ccc2c3c(n(C)c2c1)[C@H](CO)N(C(=O)c1ccncc1)CC31CCN(CC2CC2)CC1`, the inhibition is -1.91%.

In the case of `COc1ccc(Nc2nc(N)nc(CSC(=S)N3CCC(C)CC3)n2)cc1`, the inhibition was 4.46%.

In the case of `CCc1nc2c(OCCc3cccc(OC)c3)cccn2c1N(C)C(=O)c1ccc(C)cc1`, the inhibition is 30.8% (active).

Consider `CNC[C@H]1Oc2ccc(NC(=O)Nc3ccc(F)cc3)cc2C(=O)N([C@@H](C)CO)C[C@@H]1C`, for which the inhibition was -0.84%.

With `O=C1[C@H](Cc2ccc(C(F)(F)F)cc2)CCn2nncc2COC[C@@H]2CCCCN12`, the inhibition was 4.17%.

`COc1ccc2c3c(n(C)c2c1)[C@H](CO)N(Cc1ccc(F)cc1)CC31CCN(C)CC1`: the inhibition was 8.27%.

Regarding `CO[C@@H]1CN(C)C(=O)c2cc(NC(=O)c3cccc(Oc4ccccc4)c3)ccc2OC[C@H](C)NC[C@@H]1C`, the inhibition is 15.5%.

With `O=C(O)C[C@H]1C=C[C@@H](NC(=O)Nc2cc(F)ccc2F)[C@@H](CO)O1`, the inhibition is -9.56%.

In the case of `CO[C@H]1CN(C)C(=O)c2ccc(NC(C)=O)cc2OC[C@@H](C)N(C(=O)c2ccncc2)C[C@@H]1C`, the inhibition was -5.05%.

`CCCNC(=O)N1[C@@H]2CNC[C@H]1C2c1ccc(-c2cccc(C)c2)cc1` (stereo partly drawn): the inhibition is -3.69% and -7.75%.

Take `CO[C@H]1CN(C)C(=O)c2ccc(NC(=O)C3CC3)cc2OC[C@@H](C)N(C(=O)c2ccccn2)C[C@@H]1C`: the inhibition is 2.68%.

Turning to `C[C@@H]1CCCCO[C@H](CN(C)C(=O)c2ccccc2)[C@@H](C)CN([C@H](C)CO)C(=O)c2cc(NC(=O)c3ccccc3)ccc2O1`, the inhibition is 7%.

Consider `O=C1NCCCOCc2cn(nn2)CC[C@@H]1Cc1ccc(-c2ccccc2)cc1`, for which the inhibition is 1.3%.

Regarding `C[C@H](CO)N1C[C@H](C)[C@@H](CN(C)C(=O)Nc2cccc(F)c2)OCc2ccccc2-c2ccccc2C1=O`, the inhibition was 6.45%.
